Assay results taken from PMC3511619 (Journal of ethnopharmacology, 2012).

Columns and labels:
HCV NS5B = HCV NS5B (Hepatitis C virus genotype 1b, UniProt P26663); assay: RdRp assay; assay type: biochemical; settings: for IC50, inhibition of NS5B RdRp activity in vitro: single isolates; for IC90: read-out: IC90, RdRp activity of HCV NS5B
[1] = tested on: HCV subgenomic replicon (HCV RNA) in MH14 cells; assay: Quantitation of HCV RNA by RT-PCR in MH14 cells; assay type: cell-based, Hepatitis C virus; settings: for inhibition of HCV RNA replication: 500 μM; for HCV replication reduced: 100 μM
Summary of the method: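 MH14 cells carrying a stable HCV subgenomic replicon were kept at 37 °C, 5% CO2 in DMEM with 10% FBS, penicillin/streptomycin, glutamine and 300 μg/ml G418. Cells were grown 60 h with or without test compound dissolved in DMSO. Total RNA was TRIzol-extracted. HCV RNA was reverse-transcribed with an HCV-specific primer and PCR-amplified for 25 cycles (1 min each at 94, 52, 72 °C). GAPDH mRNA served as internal control.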

MH14 cells = assay: MTT assay; settings: for effect on cell growth / influence on cell viability / toxicity: 48 h, MH14 cells; for influence on cell viability: 2 μM and 10 μM; for toxicity: 50 μM and 100 μM
[2] = tested on: HCV subgenomic replicon (NS5B, NS5A expression) in MH14 cells; assay type: cell-based, Hepatitis C virus; settings: for viral replication reduced (first statement, Fig. 4 B, C): cell culture system; for inhibition at 100 µM: Hepatitis C virus, MH14, read-out: inhibition of NS5B
Summary of the method: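 MH14 cells with stably replicating HCV subgenomic replicon, grown at 37 °C, 5% CO2 in DMEM with 10% FBS, penicillin/streptomycin, glutamine and 300 μg/ml G418. Cells were exposed to DMSO-dissolved test compound for 48 h, washed, lysed in SDS buffer, boiled, and clarified. Blots were probed with anti-NS5B, NS5A or actin (1:500, overnight, 4 °C), then HRP secondary (1:5,000, 1 h). Chemiluminescent detection used β-actin as the loading control.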

HCV NS5B (CΔ21) = HCV NS5B (CΔ21) (Hepatitis C virus genotype 1b, UniProt P26663); assay: Fluorescence quenching binding assay; settings: for time to binding equilibrium with NS5B (fluorescence quenched): data not shown
[3] = tested on: tumor suppressor protein, p53; assay: p53 expression; assay type: cell-based; settings: cells not given
[4] = tested on: p53 expression in peripheral blood mononuclear cells (PBMC); assay: p53 expression in peripheral blood mononuclear cells; assay type: cell-based

| Structure (SMILES) | IC50 (HCV NS5B) [µM] | inhibition of HCV RNA replication [1] | effect on cell growth (MH14 cells) | IC50, inhibition of NS5B RdRp activity in vitro (HCV NS5B) | IC90 (HCV NS5B) [µM] | viral replication reduced (first statement, Fig. 4 B, C) ([2]; 50 μM) [%] | inhibition at 100 µM [2] [%] | HCV replication inhibited, judged by HCV RNA level ([1]; 50 μM) [%] | HCV replication reduced [1] | Kd (HCV NS5B (CΔ21)) [µM] | time to binding equilibrium with NS5B (fluorescence quenched) (HCV NS5B (CΔ21)) [min] | effect on tumor suppressor protein p53 [3] | effect on p53 expression [4] | cytotoxicity in MH14 cell (MH14 cells) | inhibition of NS5B expression ([2]; 10 μM, MH14 cells, 48 h) [%] | NS5B expression by Western blot ([2]; 50 μM, MH14 cells, 48 h) | HCV replication inhibited, judged by HCV RNA level ([1]; 10 μM) [%] | influence on cell viability (MH14 cells) | toxicity (MH14 cells) |
| --- | --- | --- | --- | --- | --- | --- | --- | --- | --- | --- | --- | --- | --- | --- | --- | --- | --- | --- | --- |
| O=C(O)c1ccc(O)c(O)c1 [Compound 1, 3,4-dihydroxybenzoic acid] | 400 | inhibited HCV RNA replication only at very high concentrations | enhanced cellular proliferation | – | – | – | – | – | – | – | – | – | – | – | – | – | – | – | – |
| O=C(O)c1ccc(O)cc1 [Compound 2, 4-hydroxybenzoic acid] | – | inhibited HCV RNA replication only at very high concentrations | enhanced cellular proliferation | did not inhibit | – | – | – | – | – | – | – | – | – | – | – | – | – | – | – |
| O=c1cc(-c2ccc(O)c(O)c2)oc2cc(O)cc(O)c12 [Compound 3, luteolin] | 11.3 | – | – | – | 52 | ~50 | > 90 | 50 | approximately 80% | 31.5 | ≤ 1 | strongly up-regulate | no effect | comparable high cytotoxicity | – | – | – | – | – |
| COc1cc(O)c2c(c1)oc(=O)c1c3cc(O)c(O)cc3oc21 [Compound 4, wedelolactone] | 7.7 | – | – | indistinguishable | 32 | – | – | 80 | – | 24.3 | ≤ 1 | – | – | – | > 80 | could not detect the expression of NS5B | 30 | no influence on cell viability | toxic |
| O=c1cc(-c2ccc(O)cc2)oc2cc(O)cc(O)c12 [Compound 5, apigenin] | 175 | – | – | – | – | ~50 | > 90 | 50 | ~90% | 122 | ≤ 1 | strongly up-regulate | no effect | comparable high cytotoxicity | – | – | – | no influence on cell viability | toxic |
